Reference: ChEMBL document CHEMBL1795208 (J Med Chem, 2011)

Experiments:
Format in all cases: functional, cell-based
[1] = test system: SK-BR-3; assay: Antiproliferative activity against human SKBR3 cells expressing HER2 after 72 hrs by MTS/PMS assay; settings: SK-BR-3, 72 h
Summary of the method: (§1)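 Cells kept in Advanced DMEM/F12 (1:1) with non-essential amino acids, 2 mM L-glutamine, penicillin, streptomycin and 10% FBS at 37 °C, 5% CO2. Seeded at 2000/well, attached overnight. Compound added in DMSO across a concentration range (1% DMSO final) for 72 h. Viable cells read by MTS/PMS and normalized to 1% DMSO controls (100%). IC50 taken from separate triplicate experiments.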

[2] = test system: MCF7; assay: Antiproliferative activity against human MCF7 cells expressing estrogen receptor after 72 hrs by MTS/PMS assay; settings: MCF7, 72 h; summary of the method: as §1
[3] = Antiproliferative activity against human androgen-dependent LNCaP-LN3 cells after 72 hrs by MTS/PMS assay; settings: LNCaP-LN3, 72 h; summary of the method: as §1
[4] = Antiproliferative activity against human androgen-independent PC3MM2 cells after 72 hrs by MTS/PMS assay; settings: PC3MM2, 72 h; summary of the method: as §1
[5] = test system: B16-F10; assay: Antiproliferative activity against mouse B16F10 cells after 72 hrs by MTS/PMS assay; settings: B16-F10, 72 h; summary of the method: as §1
[6] = test system: SK-MEL-28; assay: Antiproliferative activity against human SK-MEL-28 cells after 72 hrs by MTS/PMS assay; settings: SK-MEL-28, 72 h; summary of the method: as §1
[7] = Antiproliferative activity against human MDA1986 cells after 72 hrs by MTS/PMS assay; settings: MDA1986, 72 h; summary of the method: as §1
[8] = Antiproliferative activity against human JMAR cells after 72 hrs by MTS/PMS assay; summary of the method: as §1

Compound | IC50 [1] [µM] | IC50 [2] [µM] | IC50 [3] [µM] | IC50 [4] [µM] | IC50 [5] [µM] | IC50 [6] [µM] | IC50 [7] [µM] | IC50 [8] [µM]
COc1cccc(-c2cc(C(=O)Nc3cc4ccc(OC(C)=O)c(C)c4oc3=O)ccc2OC)c1 | 0.98 | 1.4 | 1.5 | 2.85 | 2.3 | 2.14 | 1.67 | 12.6
COc1cccc(-c2cc(C(=O)Nc3cc4ccc(OC5CCN(C)CC5)c(OC)c4oc3=O)ccc2OC)c1 | 0.97 | 1.39 | 4.75 | 3.71 | 0.41 | 6.14 | 13.1 | 13.1
COc1cccc(-c2cc(C(=O)Nc3cc4ccc(OC5CN(C)C[C@@H](O)[C@H]5O)c(OC)c4oc3=O)ccc2OC)c1 (some centres not stated) | 6.64 | 11 | 1.5 | 3.52 | 6.58 | 5.9 | 5.9 | 6.7
COc1cccc(-c2cc(C(=O)Nc3cc4ccc(OC5CCNCC5)c(OC)c4oc3=O)ccc2OC)c1 | 1.79 | 3.23 | 10.8 | 8.47 | 2.14 | 16.4 | 10.9 | 12.6
COc1cccc(-c2cc(C(=O)Nc3cc4cc(OC)c(OC5CCN(C)CC5)c(C)c4oc3=O)ccc2OC)c1 | 1.19 | 1.79 | 4.17 | 2.84 | 36.7 | 3.74 | 1.54 | 1.84
COc1cccc(-c2cc(C(=O)Nc3cc4ccc(OC5CCC[C@@H](O)[C@H]5O)c(C)c4oc3=O)ccc2OC)c1 (some centres not stated) | > 100 | > 100 | 1.58 | 4.04 | 14.1 | 2.94 | 17.9 | 13.9
COc1cccc(-c2cc(C(=O)Nc3cc4ccc(OC5C=CCNC5)c(C)c4oc3=O)ccc2OC)c1 (configuration not stated) | 1.61 | 1.73 | 4.27 | 4.4 | 2.94 | 5.41 | 6.54 | 3.4
COc1cccc(-c2cc(C(=O)Nc3cc4ccc(OC5CC(C)C[C@@H](O)[C@H]5O)c(C)c4oc3=O)ccc2OC)c1 (some centres not stated) | > 100 | > 100 | 1.14 | 4.09 | 2.5 | 11.4 | 6.74 | 2.73
COc1cc2cc(NC(=O)c3cc4ccccc4[nH]3)c(=O)oc2c(C)c1OC1CCN(C)CC1 | 0.11 | 0.52 | 1.47 | 0.87 | 1.19 | 1.47 | 1.42 | 1.24
COc1cccc(-c2cc(C(=O)Nc3cc4cc(OC)c(OC5C=CCNC5)c(C)c4oc3=O)ccc2OC)c1 (configuration not stated) | 1.21 | 1.68 | 5.4 | 3.57 | 2.86 | 5.41 | 5.9 | 11.6
COc1cccc(-c2cc(C(=O)Nc3cc4ccc(OC5C=CCNC5)c(OC)c4oc3=O)ccc2OC)c1 (configuration not stated) | 3.07 | 1.43 | 6.45 | 4.88 | 3.41 | 5.49 | 5.97 | 6.71
COc1cccc(-c2cc(C(=O)Nc3cc4cc(OC)c(OC5CCCN(C)C5)c(C)c4oc3=O)ccc2OC)c1 (configuration not stated) | 1.49 | 1.41 | 10.5 | 6.86 | 2.67 | 5.86 | 13.2 | 19.1
COc1cccc(-c2cc(C(=O)Nc3cc4ccc(O[C@@H]5OC[C@@H](O)[C@H]5O)c(OC)c4oc3=O)ccc2OC)c1 | 7.57 | 11.7 | 2.6 | 10.6 | 1.3 | 6.41 | 5.73 | 2.71
COc1cccc(-c2cc(C(=O)Nc3cc4ccc(O[C@@H]5O[C@H](CO)C[C@@H](O)[C@H]5O)c(C)c4oc3=O)ccc2OC)c1 | 9.59 | 11.1 | 3.23 | 4.58 | 9.6 | 10.7 | 5.7 | 5.8
